This note sets out measurements from ChEMBL document CHEMBL4725272, “Studies on the stereoselective synthesis and immunosuppressive activity of dihydroartemisinin-O-glycoside derivatives” (Bioorg Med Chem Lett, 2020).

Assay [1] can be described thus: (§1) Inhibition of human CD4+ve Th cell proliferation. The format is functional, tissue-based. In outline:
(§2)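 Human T cells, proliferation inhibition measured over a dose series, run in triplicate (n=3). IC50 was taken from dose-response curves fitted by four-parameter non-linear regression.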

Assay [2] in a line: (§3) Inhibition of human CD8+ve […] cell proliferation. Type of assay: functional, tissue-based. Conditions: CD8-positive T cell. Summed up:
as §2

Assay [3] in a line: Inhibition of T cell (unknown origin) proliferation. Type of assay: functional, tissue-based.
A short description of assay [4]: Inhibition of B cell (unknown origin) proliferation. Type of assay: functional, tissue-based.
Another assay concerns CD4+ve Th. The assay is described as §1. The format is functional, tissue-based. In outline:
as §2

A short description of assay [5]: Inhibition of human T cell proliferation relative to control. The format is functional.
Another assay deals with T cell. As to the kind of experiment: Immunosuppressive activity in human primary T-cells extracted form PBMC assessed as inhibition of CD3/CD28-induced IFN-gamma recovery in cell culture media at 2-32 uM incubated for 120 hrs by ELISA. The format is functional, tissue-based. The settings on record: dose microM 2-32, time 120.0 hrs.
Assay [6] can be described thus: Immunosuppressive activity in human primary T-cells extracted from PBMC assessed as inhibition of CD3/CD28-induced IFN-gamma recovery in cell culture media incubated for 120 hrs by ELISA relative to control. Type of assay: functional.
Another assay relates to CD8-positive T cell. The assay is described as §3. Type of assay: functional, tissue-based. In outline: as §2

On to `C[C@H]1[C@@H](O[C@H]2O[C@H](CO)[C@@H](O)[C@H](O)[C@@H]2O)O[C@@H]2O[C@@]3(C)CC[C@H]4[C@H](C)CC[C@@H]1[C@@]24OO3`, for which the IC50 in assay [1] and in assay [2] was more than 32 µM in each case.

`C[C@H]1[C@@H](O[C@H]2OC[C@H](O)[C@H](O)[C@H]2O)O[C@@H]2O[C@@]3(C)CC[C@H]4[C@H](C)CC[C@@H]1[C@@]24OO3`: the IC50 is 14.1 µM in [1] and 13 µM in [2].

For the molecule `C[C@H]1[C@@H](O[C@H]2O[C@H](CO)[C@H](O)[C@H](O)[C@H]2O)O[C@@H]2O[C@@]3(C)CC[C@H]4[C@H](C)CC[C@@H]1[C@@]24OO3`, the results for the IC50 in [1] and in [2] were 10.4 µM and 8.63 µM, respectively.

For `C[C@H]1[C@@H](O[C@H]2OC[C@@H](O)[C@H](O)[C@H]2O)O[C@@H]2O[C@@]3(C)CC[C@H]4[C@H](C)CC[C@@H]1[C@@]24OO3`, the results for the IC50 in [1] and in [2] were 10.8 µM and 9.52 µM, respectively.

As to `C[C@H]1[C@@H](OCCN)O[C@@H]2O[C@@]3(C)CC[C@H]4[C@H](C)CC[C@@H]1[C@@]24OO3`, the IC50 in assay [1] is 1.05 µM; in assay [3], 1200 nM; in [4] it was 2600 nM; in assay [2] it was 1.36 µM.

Consider `C[C@H]1[C@H](O[C@@H]2O[C@H](CO)[C@@H](O)[C@H](O)[C@@H]2O)O[C@@H]2O[C@@]3(C)CC[C@H]4[C@H](C)CC[C@@H]1[C@@]24OO3`, for which the inhibition result with CD4+ve Th, with T cell and with CD8-positive T cell was “Dose-dependent effect” in each case. Moreover, the IC50 in assay [1] amounted to 3.49 µM; in assay [2] it was 2.65 µM. Also, the “inhibition (INH)” value in [5] worked out at 88%; in [6], 98%.

As to `C[C@H]1[C@@H](O)O[C@@H]2O[C@@]3(C)CC[C@H]4[C@H](C)CC[C@@H]1[C@@]24OO3` [ARTENIMOL], the 50% inhibitory concentration (IC50) in assay [1] was determined as 4.03 µM; in assay [2], 5.53 µM.

Regarding `C[C@H]1[C@H](O[C@H]2O[C@@H](C)[C@H](O)[C@@H](O)[C@H]2O)O[C@@H]2O[C@@]3(C)CC[C@H]4[C@H](C)CC[C@@H]1[C@@]24OO3`, the inhibition result with CD4+ve Th, in the assay with T cell and with CD8-positive T cell was “Dose-dependent effect” throughout. The concentration for half-maximal inhibition (IC50) in assay [1] was 3.83 µM; in [2], 3.36 µM.

Take `C[C@H]1[C@@H](O[C@H]2O[C@H](CO)[C@@H](O)[C@H](O)[C@H]2O)O[C@@H]2O[C@@]3(C)CC[C@H]4[C@H](C)CC[C@@H]1[C@@]24OO3`: the 50% inhibitory concentration (IC50) in assay [1] is 17.9 µM; in assay [2], 19.4 µM.

In the case of `C[C@H]1[C@@H](O[C@@H]2O[C@H](CO)[C@@H](O[C@H]3O[C@H](CO)[C@@H](O)[C@H](O)[C@H]3O)[C@H](O)[C@H]2O)O[C@@H]2O[C@@]3(C)CC[C@H]4[C@H](C)CC[C@@H]1[C@@]24OO3`, the IC50 is 9.09 µM in assay [1] and 4 µM in assay [2].
